Test results from ChEMBL document CHEMBL3352329, “Antifungal activity of resveratrol derivatives against Candida species” (2014).
≈ marks a conversion by molar mass, not a printed value. Calls of active or inactive are those of the source. The calls are words filed in the database; no cut-off is given here.

Assays:
Nakaseomyces glabratus = test: Antifungal activity against Candida glabrata ATCC 90030 assessed as growth inhibition after 48 hrs by broth microdilution method; format: functional; conditions: ATCC 90030, 48 h
How it was run: (§1)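 CLSI broth microdilution with serial 2-fold dilutions in RPMI AutoMod medium. Inoculum from a 0.5 McFarland suspension (10^6 cfu/mL). Plates incubated 48 h at 32 °C, then OD read at 630 nm. MIC95 is the lowest concentration giving 95% growth inhibition versus untreated control. Mean of two independent experiments, each run in triplicate.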

Pichia norvegensis = test: Antifungal activity against Candida norvegensis clinical isolate assessed as growth inhibition after 48 hrs by broth microdilution method; format: functional; how it was run: as §1
Candida parapsilosis = test: Antifungal activity against Candida parapsilosis ATCC 22019 assessed as growth inhibition after 48 hrs by broth microdilution method; format: functional; conditions: Lodderomyces parapsilosis, ATCC 22019, 48 h; how it was run: as §1
Kluyveromyces marxianus = test: Antifungal activity against Candida kefyr clinical isolate assessed as growth inhibition after 48 hrs by broth microdilution method; format: functional; how it was run: as §1
Candida tropicalis [1] = test: Antifungal activity against Candida tropicalis ATCC MYA-3404/T1 assessed as growth inhibition after 48 hrs by broth microdilution method; format: functional; conditions: ATCC MYA-3404/T1, 48 h; how it was run: as §1
Clavispora lusitaniae = test: Antifungal activity against Candida lusitaniae CBS 6936 assessed as growth inhibition after 48 hrs by broth microdilution method; format: functional; conditions: CBS 6936, 48 h; how it was run: as §1
[Candida] inconspicua = Antifungal activity against Candida inconspicua clinical isolate assessed as growth inhibition after 48 hrs by broth microdilution method; format: functional; conditions: Pichia inconspicua; how it was run: as §1
Debaryomyces hansenii = test: Antifungal activity against Candida famata VKMY-9 assessed as growth inhibition after 48 hrs by broth microdilution method; format: functional; conditions: VKMY-9, 48 h; how it was run: as §1
Candida dubliniensis = test: Antifungal activity against Candida dubliniensis ATCC MYA-646 assessed as growth inhibition after 48 hrs by broth microdilution method; format: functional; conditions: ATCC MYA-646, 48 h; how it was run: as §1
[2] = test system: Meyerozyma guilliermondii; test: Antifungal activity against Candida guilliermondii ATCC 6260 assessed as growth inhibition after 48 hrs by broth microdilution method; format: functional; conditions: ATCC 6260, 48 h; how it was run: as §1
Candida albicans [3] = test: Antifungal activity against Candida albicans SC5314 ATCC MYA-2876 assessed as growth inhibition after 48 hrs by broth microdilution method; format: functional; conditions: SC5314 ATCC MYA-2876, 48 h; how it was run: as §1
Pichia kudriavzevii = test: Antifungal activity against Candida krusei ATCC 6258 assessed as growth inhibition after 48 hrs by broth microdilution method; format: functional; conditions: ATCC 6258, 48 h; how it was run: as §1
Candida tropicalis [4] = test: Antifungal activity against Candida tropicalis ATCC MYA-3404/T1 assessed as growth inhibition at 300 ug/ml after 48 hrs by broth microdilution method; format: functional, organism-based
How it was run: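 Broth microdilution per CLSI, serial 2-fold dilutions in RPMI AutoMod medium; inoculum 0.5 McFarland (10^6 cfu/mL). Incubation 48 h at 32 °C, OD 630 nm read; activity judged against untreated control, MIC95 being lowest concentration giving 95% growth inhibition; 300 μg/mL highest concentration tested. Two independent experiments, each in triplicate; mean values.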

Candida albicans [5] = test: Antifungal activity against Candida albicans SC5314 ATCC MYA-2876 assessed as growth inhibition at 300 ug/ml after 48 hrs by broth microdilution method; format: functional, organism-based
How it was run: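 Broth microdilution in RPMI AutoMod medium against SC5314, tested up to 300 μg/mL, the highest concentration used. Inoculum from a 0.5 McFarland suspension (10^6 cfu/mL). Incubated 48 h at 32 °C, growth read as OD at 630 nm. Activity judged as 95% growth inhibition versus control. Two independent experiments, each in triplicate.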

Candida albicans [6] = test: Antifungal activity against Candida albicans SC5314 ATCC MYA-2876 assessed as inhibition of hyphal formation at 14 ug/ml after 48 hrs by microscopy; format: functional, organism-based
How it was run: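 Yeast-to-hyphae transition of SC5314 examined after 48 h at 32 °C in RPMI medium. Cells exposed to 7, 14 or 28 μg/mL alongside untreated control cells. Hyphal formation assessed by comparing cell morphology between treated and control cultures.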

Structure (SMILES)	MIC95 (Nakaseomyces glabratus) [µg/mL]	MIC95 (Pichia norvegensis) [µg/mL]	MIC95 (Candida parapsilosis) [µg/mL]	MIC95 (Kluyveromyces marxianus) [µg/mL]	MIC95 (Clavispora lusitaniae) [µg/mL]	MIC95 ([Candida] inconspicua) [µg/mL]	MIC95 (Debaryomyces hansenii) [µg/mL]	MIC95 (Candida dubliniensis) [µg/mL]	MIC95 [2] [µg/mL]	MIC95 (Candida albicans [3]) [µg/mL]	MIC95 (Pichia kudriavzevii) [µg/mL]	growth inhibition (GI) (Candida albicans [5])	other results
COc1ccc(/C=C/c2cc(O)cc(OC)c2)cc1	37 (≈ 144 µM)	37 (≈ 144 µM)	18 (≈ 70.2 µM)	18 (≈ 70.2 µM)	37 (≈ 144 µM)	37 (≈ 144 µM)	9 (≈ 35.1 µM)	18 (≈ 70.2 µM)	18 (≈ 70.2 µM)	37 (≈ 144 µM)	37 (≈ 144 µM)		MIC95 (Candida tropicalis [1]): 27 µg/mL (≈ 105 µM)
COc1cc(O)cc(/C=C/c2ccc(O)cc2)c1	300 (≈ 1240 µM)	300 (≈ 1240 µM)	300 (≈ 1240 µM)	150 (≈ 619 µM)	300 (≈ 1240 µM)	300 (≈ 1240 µM)	18 (≈ 74.3 µM)	150 (≈ 619 µM)	150 (≈ 619 µM)	300 (≈ 1240 µM)	300 (≈ 1240 µM)		growth inhibition (GI) (Candida tropicalis [4]): inactive
CC(=O)Oc1cc(/C=C/c2ccc(O)cc2)cc(OC(C)=O)c1												inactive	
CC(=O)Oc1cc(O)cc(/C=C/c2ccc(O)cc2)c1												inactive	
CC(=O)Oc1ccc(/C=C/c2cc(O)cc(OC(C)=O)c2)cc1												inactive	
CC(=O)Oc1ccc(/C=C/c2cc(OC(C)=O)cc(OC(C)=O)c2)cc1												inactive	
CC(=O)Oc1ccc(/C=C/c2cc(OC(C)=O)cc3c2[C@H](c2cc(OC(C)=O)cc(OC(C)=O)c2)[C@@H](c2ccc(OC(C)=O)cc2)O3)cc1												inactive	
COc1ccc(/C=C/c2cc(OC)cc(OC)c2)cc1												inactive	
OC[C@H]1O[C@@H](Oc2cc(O)cc(/C=C/c3ccc(O)cc3)c2)[C@H](O)[C@@H](O)[C@@H]1O												inactive	
Oc1ccc(/C=C/c2cc(O)cc(O)c2)cc1												inactive	
Oc1ccc([C@H]2c3c(O)cc(O)cc3[C@H]3c4c(cc(O)cc4[C@@H]2O)O[C@@H]3c2ccc(O)cc2)cc1												inactive	
Oc1ccc([C@H]2Oc3ccc(/C=C/c4cc(O)cc5c4[C@@H](c4cc(O)cc(O)c4)[C@H](c4ccc(O)cc4)O5)cc3[C@@H]2c2cc(O)cc3c2[C@H](c2cc(O)cc(O)c2)[C@@H](c2ccc(O)cc2)O3)cc1 (mixture of isomers)	300	300	300	150	300	300	18	150	150	300	300		growth inhibition (GI) (Candida tropicalis [4]): inactive
COc1ccc(/C=C/c2cc(OC)cc3c2[C@H](c2cc(OC)cc(OC)c2)[C@@H](c2ccc(OC)cc2)O3)cc1 (relative stereo)												inactive	
Oc1ccc(/C=C/c2cc(O)cc3c2[C@H](c2cc(O)cc(O)c2)[C@@H](c2ccc(O)cc2)O3)cc1 (relative stereo)												inactive	
Nc1nc(=O)[nH]cc1F [FLUCYTOSINE]	4 (≈ 31 µM)	4 (≈ 31 µM)	4 (≈ 31 µM)	4 (≈ 31 µM)	2 (≈ 15.5 µM)	4 (≈ 31 µM)	2 (≈ 15.5 µM)	2 (≈ 15.5 µM)	2 (≈ 15.5 µM)	2 (≈ 15.5 µM)	4 (≈ 31 µM)		MIC95 (Candida tropicalis [1]): 4 µg/mL (≈ 31 µM)
COc1cc(/C=C/c2ccc(O)cc2)cc(OC)c1 [PTEROSTILBENE]	28 (≈ 109 µM)	28 (≈ 109 µM)	14 (≈ 54.6 µM)	14 (≈ 54.6 µM)	28 (≈ 109 µM)	28 (≈ 109 µM)	7 (≈ 27.3 µM)	14 (≈ 54.6 µM)	7 (≈ 27.3 µM)	28 (≈ 109 µM)	28 (≈ 109 µM)		MIC95 (Candida tropicalis [1]): 28 µg/mL (≈ 109 µM); inhibition (Candida albicans [6]): Active
COc1ccc(/C=C/c2cc(O)cc(O)c2)cc1 [RESVERATROL 4'-METHYL ETHER]	150 (≈ 619 µM)	75 (≈ 310 µM)	300 (≈ 1240 µM)	150 (≈ 619 µM)	300 (≈ 1240 µM)	300 (≈ 1240 µM)	18 (≈ 74.3 µM)	150 (≈ 619 µM)	150 (≈ 619 µM)	150 (≈ 619 µM)	150 (≈ 619 µM)		MIC95 (Candida tropicalis [1]): 300 µg/mL (≈ 1240 µM)
